Published values from different studies.
Compare with care: the assays were run in different laboratories.

Compound	system	setting	measurement	value
O=C(O)C1CCN(c2ncc(-c3ccc4c(c3)OCCCO4)s2)CC1	male Swiss mouse, plasma	oral, 30 mg/kg, 1 h, single dose	concentration	7580 ng/mL
c1cnc2ccc(Nc3nc(NC4CC4)c4nc[nH]c4n3)cc2c1	human, plasma	oral, 400 mg/m², patients	MRT(0-t)	6.8 h
CC(C)CN(C[C@@H](O)[C@H](Cc1ccccc1)NC(=O)O[C@H]1CO[C@H]2OCC[C@H]21)S(=O)(=O)c1ccc(N)cc1	BALB/c mouse, plasma	intravenous, 2.5 mg/kg, 6 h	concentration	4.19 ng/mL
CC(C)(C)c1ccc(O)c(CN(Cc2cc(C(C)(C)C)ccc2O)C2CCC(NC(N)=O)CC2)c1 (stereo not drawn)	male C57BL/6 mouse, brain	intraperitoneal, 10 mg/kg, single dose	half-life	7.08 h
CC(C)(Nc1nc(-c2ccccn2)nc2ccccc12)c1ccccn1	female BALB/c mouse, plasma	intravenous, 1 mg/kg, 15 min	concentration	963 ng/mL
CC(C)Oc1cccc(-c2cnc(N3CCC(C(N)=O)CC3)s2)c1	male Swiss mouse, brain	oral, 30 mg/kg, 4 h, single dose	concentration	83 nM
c1ccc(-c2nc(N3CCC(c4ccccn4)C3)c3ccccc3n2)nc1 (stereo not drawn)	female BALB/c mouse, plasma	oral, 50 mg/kg, 1 h	concentration	2940 ng/mL
O=c1nc(N2CCN(CC3CCCCC3)CC2)sc2c([N+](=O)[O-])cc(C(F)(F)F)cc12	CD-1 mouse, plasma	oral, 100 mg/kg, 8 h	concentration	336 ng/mL
CC(C)(O)c1ccccc1-c1ccc2[nH]c(/C=C/c3ccc(C(F)(F)F)cc3)nc2c1	male human, plasma	oral, 60 mg, single dose, fasted, healthy volunteers	MRT	91.4 h
